Test results from the EternaBench riboswitch data.

Test system: MS2 coat protein
Assay: apparent Kd, MS2 coat protein; higher = weaker binding; RNA-MaP array; FMN 200 µM where present
How it was run: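 Designs were transcribed by stalled E. coli RNA polymerase on Illumina sequencing-chip clusters. They were titrated with SNAP-549-labelled MS2 coat protein from 0.7 or 1.5 nM, doubling to 3 µM, without and then with constant ligand. Buffer: 100 mM Tris-HCl pH 7.5, 80 mM KCl, 4 mM MgCl2, BSA, DTT, yeast tRNA, Tween-20. Green signal was normalised to red-channel RNA signal and control-cluster median Fmax. Apparent Kd is the median of filtered per-cluster binding-curve fits.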

[1] = designed as: ON switch for flavin mononucleotide, no ligand
[2] = ligand present: flavin mononucleotide, designed as: ON switch for flavin mononucleotide
[3] = designed as: OFF switch for flavin mononucleotide, no ligand
[4] = ligand present: flavin mononucleotide, designed as: OFF switch for flavin mononucleotide

| Sequence | apparent Kd [1] [nM] | apparent Kd [2] [nM] | apparent Kd [3] [nM] | apparent Kd [4] [nM] |
| --- | --- | --- | --- | --- |
| GGGUACAUGGGAGGAUAUCAUGUAAAUACAUGAGGAUCACCCAUGUCGAUGGAGACAUCGGAGAUUGAGAAGGCCGAUGUACCG | 21.1 | 37.8 | – | – |
| UUUAGUUCAGGAUAUGUAGAUUUUAACAUGAGGAUCACCCAUGUAGAUCCUGAUCCUGCUACAGAAGGGAAUAUUU | – | – | 23.1 | 25.1 |
| ACAGCACGAGGAUAUACAUGAGGAUCACCCAUGUCUGAGGGAAGGCGAACGCCCUUGUGUAGAAGGCGUUGAUC | – | – | 91.4 | 112 |
| ACUGCAUAGUCAGGAUAUGCAAAAGCAGACUCAAAGAGUCUGAACAACACAUGAGGAUCACCCAUGUAGAAGGGACUGUGCAGU | – | – | 18.3 | 18 |
| AGCGGCGCGGGCCACCGCAGGACCAGAAGGACAUGAGGAUCACCCAUGUAGCAGAACAGGGCGGUGUAGGAUAUGGCAGGCUCG | – | – | 22.5 | 51.6 |
| AGAACAUGAGGAUCACCCAUGUAAAGAUCGGUUAAUAAGGGUGAGGAUAUGCUUAAAAUAAGGUAGCAGAAGGUACUUGGUACA | 247 | 345 | – | – |
| UUGGACGUCGUAGGAUAUGUAGGAUAUUCCUACAUGAGGAUCACCCAUGUUGACAUGGAAGAAGGAAAGAAGGACGAUGUCCAU | 496 | 303 | – | – |
| AGCUUCGAAGGAUAUCCAGGUCCAGACAUGAGGAUCACCCAUGUGGUGAAGACGUUACCCGGAGAAGGUUGUGAGU | – | – | 70.5 | 61.7 |
| UAAAUACAUGAGGAUCACCCAUGUCAGGAUAUAUUACGCCCGCCAAGCGAGCGCGUCUAUAGAAGGGACGGUGA | – | – | 33.3 | 33.2 |
| GUCGGAAACGACAAUGAUAGGACUGAGGAUAUACAUAAGUUAGUCCACACAUGAGGAUCACCCAUGUAGAAGGCAGUCCUAUCU | – | – | 29.5 | 357 |
| AAGCGAGGGACAGGAUAUGCGGCGAAAUUCUCCGCAGAAGGGUCGACAUGAGGAUCACCCAUGUCCUUACGCUCCAAGUAGAGG | 324 | 467 | – | – |
| GUCUUACAUGAGGAUCACCCAUGUGAGGAUAUCCCGGGCCCGGGCUUGCCCGGGCCCGGGAGAAGGCACAUGUU | – | – | 32.2 | 99.4 |
| UAGAAUCGAGGAUAUACAUGAGGAUCACCCAUGUGUGGCCAUUUGGUGUGGUCGUCAGGUAGAAGGCGAUUACA | – | – | 160 | 15.6 |
| GGAAAGUGAGGAUAUGCAUAACAAACACAAACACAAACAAAGCAGAAGGCACAUGAGGAUCACCCAUGUAAACA | – | – | 21.1 | 18.1 |
| AAAAAGUCAGGAUAUAUCAAAGCCUAUGAAAGUGGGAAAGGGUAGAAGGGACAUGAGGAUCACCCAUGUAAAAA | – | – | 52 | 50.3 |
| AGUAACAGAGGAUAUACUAUUUUAUGUGUUUGUUGUUUUAAACAUGAGGAUCACCCAUGUAGAAGGCUGAAUAA | – | – | 21.4 | 24.1 |
| GUGAGGUCAGGAUAUGCAUGGCGGGACUUGCGUCGUGGCGUGCAGAAGGGACAUGAGGAUCACCCAUGUGGAGG | – | – | 225 | 302 |
| GGGUACAUCGGAGGAUAUCAUGUAAAUACAUGAGGAUCACCCAUGUCGAUGGAGACAUCGGAGAGUGAGAAGGCCGAUGUACCG | 257 | 13.3 | – | – |
| UACAUGUGAGGAUAUGUACGAAGCCCGGCUGGGCCUCGCAGGCAGAAGGCACAUGAGGAUCACCCAUGUGACCG | – | – | 15.9 | 53.4 |

| Sequence | apparent Kd [1] [nM] | apparent Kd [2] [nM] | apparent Kd [3] [nM] | apparent Kd [4] [nM] |
| --- | --- | --- | --- | --- |
| GUAGUACAUGAGGAUCACCCAUGUGUGGGCGCGUGAGGAUAUGUCCGUACCUGGCGUACGAUAGAAGGCAUGGUGC | 53.3 | 28.4 | – | – |
| AAUUAACACCAGAAGGACAUGAGGAUCACCCAUGUAGGAUAUGGGAGUGGGUCCGUUGGAGUUGGCCCGUCUCUGCGGGCUCGA | 79.1 | 8.95 | – | – |
| AAUUAUUGAUGAGGAUAUUGUGGUGAAACACGACGAGAAGGCAUAUGUCACAUGAGGAUCACCCAUGUGAGCCUUGUGGAUAUA | – | – | 52 | 112 |
| UGUGCGUAUGUGAGGAUAUGCUGGUCCUUGGAUCGGCAGAAGGCACAUGAGGAUCACCCAUGUGGUGUCGUUCG | – | – | 239 | 24 |
| CGUAUGGACAGAGGAUAUGCCGAUAGGAUCUACUAUCGAAGAAUCCUCACAUGAGGAUCACCCAUGUAGAAGGCUGUCCAUACU | – | – | 8.15 | 36.3 |
| CCUGGAUCAUGAGGAUAUGGCACCUUAUUGGUGCCAGAAGGCAUGUCUUUUGACAUGAGGAUCACCCAUGUAAUAAAUUCCAGG | 933 | 131 | – | – |
| GGUGCGUAUGUGAGGAUAUGCUGGUCCUUGGAUCGGCAGAAGGCACAUGAGGAUCACCCAUGUGGUGUCGUACG | – | – | 59.6 | 228 |
| AUUUUAUAAUAGAAGGUAGACUUCAUGAGGAUCACCCAUGUGUUGGUACUAAGGAUAUGUAAUAACAUGAGGAUCACCCAUGUC | 53.3 | 51.7 | – | – |
| UGGUACUAGGGAGGAUAUGGGAAGAUACAUGAGGAUCACCCAUGUUUAAGAAUGCCGAGAGGCAACUAGAAGGCUCUAGUACCU | 416 | 18.4 | – | – |
| GCUAGUAUUGCAGGAUAUUGUAAAUUAUUAUUUCAAGAAGGGCAUUACAUGAGGAUCACCCAUGUCAUCCUUUGGAAUACUAGC | – | – | 6.19 | 6.51 |
| GUGUACGGAGGAUAUAUGUGGGCAGCAUACGCUGCAGCUUCACAUGAGGAUCACCCAUGUAGAAGGCUGUACAC | – | – | 28.7 | 169 |
| UUGGGUCGGGAGGAUAUUCGGGCUCAUGGGCUUGGAGAAGGCUCGACAUGAGGAUCACCCAUGUAAGUGUACUU | – | – | 153 | 542 |
| CUUAUGUGAGGAUAUCAGUAGUAAUACAAUAGUAUUACUACUGAGAAGGCACAUGAGGAUCACCCAUGUUCCUU | – | – | 28.1 | 131 |
| AGAUGAUGAUGUUAUCUUCGUCGGACAUGAGGAUCACCCAUGUAGGAUAUGCUACUCAAAGAGUAGCAGAAGGACAUGUAUCUU | – | – | 25.4 | 113 |
| UGAUACAUGAGGAUCUCCCAUGACAUGAGGAUCACCCAUGUGCAGGAUAUACGUGUUAUAAUAUAGUAGAAGGGCAGUCUAUGU | – | – | 133 | 199 |
| UACUUCCGAGGAUAUACAUGAGGAUCACCCAUGUGCUUCAGCAUCUAAUGAUGCAUGGGUAGAAGGCGGUAGUU | – | – | 58.5 | 68.1 |
| CCGCGCAUAGGAUAUUAAUCUCACGACAUGAGGAUCACCCAUGUAACUCUGUGUGCGAUCUAAGAAGGGUGGGCUU | – | – | 28.8 | 24 |
| UAUAUAUAGUAAGGAUAUGUAUAUUUUUUAUAAACAGAAGGUACUGACAUGAGGAUCACCCAUGUUUUAGUGUGGGCAUGUAGA | – | – | 79.3 | 122 |
| GAGUGGUUGGGAGGAUAUGCAUUGUUAUUAAAUGCAGAAGGUUUUAACAUGAGGAUCACCCAUGUAGGACUAUUCCUGUGUUUC | 17.4 | 14.6 | – | – |

| Sequence | apparent Kd [1] [nM] | apparent Kd [2] [nM] | apparent Kd [3] [nM] | apparent Kd [4] [nM] |
| --- | --- | --- | --- | --- |
| GAGCGGGAAACAUGAGGAUCACCCAUGUGAUGAAUCCUCACAUAGGAUAUCCACACGAGAAGUGUGGAGAAGGAUGACCCGGUC | – | – | 1120 | 1700 |
| AGAACGUCAGGAUAUGCAACAACAAGUAAAUAGAGAAGAAGGCAGAAGGGACAUGAGGAUCACCCAUGUAAGAA | – | – | 36.6 | 36.3 |
| UUUGAUUAAGUGAGGAUAUACUGUUUGUAUUGAUUGUAGAAGGUACAUGAGGAUCACCCAUGUUUAGUAUUUAU | – | – | 20.5 | 20 |
| UAAGUACAUGAGGAUCACCCAUGUUGGAAUAGAGCAGGAUAUGUGCAGAGGGAAAUAAAAACAGAAGGGCUAAGAA | 45.3 | 28.6 | – | – |
| UGAACUAUGUAGAAGGCCCAUAUUUAUAUUUAGGGAGGAUAUACAUGAGGAUCACCCAUGUAUAGAGCAAGUGGACUUGUCAGU | – | – | 9.19 | 10.3 |
| AGUGUGUGGCAGGAUAUUCCGGUCGUGAGUCGGGAAGAAGGGUCUACAUGAGGAUCACCCAUGUGAGCGGUUGA | – | – | 317 | 360 |
| ACCUCACAUGAGGAUCACCCAUGUAAGGAUAUCUUCGCUUUGACGUUGUUCUAUGCGAAGAGAAGGUACACGGC | – | – | 28.3 | 111 |
| AGUCAUACAGGAUAUACAUGAGGAUCACCCAUGUUUAUCCUAAAAUAAAAAACCUCAUGUAGAAGGGUAUGACA | – | – | 19.4 | 13.5 |
| CUGAUGUGAGGAUAUCUAAAAGAAACUGGGCAAAAUACCAGAGAGAAGGCACAUGAGGAUCACCCAUGUAACGA | – | – | 19.1 | 69.5 |
| AUACAUGAGGAUCACCCAUGUUACUGGGUCUUAAUAGAACGUAGAAGGAUGAUUUUAUAAAUAACAUAGGAUAUACAAUAUUGU | – | – | 181 | 105 |
| AUAAUUUUAUAUUUCUUUUUAUUCAGAAGGCAUAACAUGAGGAUCACCCAUGUAAAUUAAUGUUAUGAGGAUAUGAUUUGGUUA | – | – | 24.2 | 105 |
| GCCUUAUCAGUCAGGAUAUACAAUAAAAUAAUUAAGUAGAAGGGACAUGAGGAUCACCCAUGUACAUUACAUUG | – | – | 18.6 | 53.5 |
| UCCUCCGCAGGAUAUACAUGGGCGCCCGUCUUCAACCAUUAACAUGAGGAUCACCCAUGUAGAAGGGCGUCUCU | – | – | 16.1 | 15.5 |
| CAUAUAGUAGUGAGGAUAUGCGAAUAUAUAAUUAAGUAGAAGGCACAUGAGGAUCACCCAUGUAUAUUGUAAAG | – | – | 20.6 | 20.6 |
| AGCUGUGGCCGAGGAUAUCUGUUCCAUAAAACCGAAAUAUAAUCGGACAUGAGGAUCACCCAUGUAGAGAAGGCGGUCUCAGCA | – | – | 23.9 | 26.4 |
| UAGAUUUAUGUAGGAUAUACAUUUUUUAUGUAUGUAGAAGGACAUGAGGAUCACCCAUGUAAAUAAAUAUUAAAUAUCAUAAUU | – | – | 30.4 | 23.8 |
| AAGCGAGGGACAGGAUAUGCGGCAAAACUCGCCGCAGAAGGGUCGACAUGAGGAUCACCCAUGUCCUUACGCUCCAAGUAGAGG | 213 | 359 | – | – |
| AAAACAUGAGGAUCACCCAUGUAUAGAUCGGUUAAUAGAAGUGAGGAUAUGCUUAAAAUAAGGUAGCAGAAGGCACUGGGUACA | 23.9 | 25.1 | – | – |
